Screens as filed in PubChem BioAssay.
rRNA inh HTS – inhibitors of bacterial rRNA selective over humanized ribosomes. hit rate 1.6% among 350,000. AID 720706. E. coli WT GFP vs humanized-ribosome RFP mutants, fluorescence, 24 h; hits give low values; DMSO median 0, no signal -100. GFP signal change (wild-type ribosome), % (test concentration not listed);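 active = significant combined selectivity score with lowered wild-type GFP, culture density cut under 30%, mutant RFP and density less affected; inactive = any of these conditions unmet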
XiGFP reactiv – activators of X-chromosome reactivation in mouse fibroblasts. XiGFP mouse fibroblasts, % GFP-positive cells imaging, 3 d; cells co-treated with 5-aza-dC sensitizer; scaled so ellipticine positive control = 100%. activation, % at 7.58 µM. AID 743238. hit rate 0.055% among 360,000;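 active = mean normalized replicate activation at least 10% and every replicate at or above 10%; inconclusive = only one of the two criteria met; inactive = mean below 10% and not all replicates reach 10%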
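System: SV40-immortalized XiGFP fibroblast cells, line 68-5-11 / Incubation: 3-day compound exposure, then 15 min fixation at room temperature / Compound: single concentration per compound, delivered by pin transfer / Buffer or medium: DMEM plus 5-aza-dC sensitizer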
RAD54 branch – blocks human RAD54 Holliday junction branch migration | Q92698 | FAM/BHQ fluorescence | inhibition, % at 10.4 µM | hit rate 0.14% among 360,000 | AID 602329;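 active = mean normalized replicate activity at least 40 and at least half of replicates scoring 40 or more; inconclusive = only one of the two criteria met; inactive = mean below 40 and under half of replicates reaching 40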;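 also: inhibitors cause a drop in the FAM fluorescence signal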
Target sequence (Q92698 whole entry, looked up): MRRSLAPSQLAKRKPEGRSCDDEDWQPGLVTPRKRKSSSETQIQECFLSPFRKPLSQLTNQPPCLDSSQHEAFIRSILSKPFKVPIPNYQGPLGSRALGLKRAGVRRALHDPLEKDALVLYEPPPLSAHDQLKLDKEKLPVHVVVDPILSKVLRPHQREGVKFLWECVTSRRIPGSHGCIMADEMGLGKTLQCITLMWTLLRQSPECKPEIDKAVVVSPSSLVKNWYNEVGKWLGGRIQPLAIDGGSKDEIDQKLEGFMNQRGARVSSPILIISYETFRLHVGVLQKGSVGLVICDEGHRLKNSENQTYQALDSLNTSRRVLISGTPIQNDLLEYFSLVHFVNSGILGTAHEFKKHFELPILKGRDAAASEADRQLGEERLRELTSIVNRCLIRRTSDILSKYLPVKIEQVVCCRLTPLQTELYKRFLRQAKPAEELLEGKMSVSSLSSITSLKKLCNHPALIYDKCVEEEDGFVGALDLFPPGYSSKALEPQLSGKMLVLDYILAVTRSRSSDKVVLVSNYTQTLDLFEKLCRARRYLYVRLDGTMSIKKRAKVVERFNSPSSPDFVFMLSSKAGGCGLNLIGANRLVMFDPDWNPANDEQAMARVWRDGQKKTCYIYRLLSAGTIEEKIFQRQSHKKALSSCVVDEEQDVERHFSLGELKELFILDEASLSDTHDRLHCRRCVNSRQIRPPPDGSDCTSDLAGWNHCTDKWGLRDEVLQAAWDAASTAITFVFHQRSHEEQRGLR
E-sel inducer – E-selectin induction on HUVECs; P16581; HUVEC E-selectin immunofluorescence imaging; normalized: neutral wells 0, TNF-alpha wells 100; activation, % at 7.58 µM; hit rate 0.37% among 260,000;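 active = mean E-selectin-positive cell signal at least 10% of the positive control, reached in at least 60% of replicates, without over 20% cell loss; inconclusive = no rule given, readout overlaps actives, possibly toxicity-flagged; inactive = the rest, including those meeting only one limit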
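Test system: HUVEC; input: 3,000 HUVEC/well; measured by: immunofluorescence imaging; read-out: % PE-positive cells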
PglD DTNB – PglD (C. jejuni) enzyme inhibition; purified PglD enzyme, DTNB colorimetric CoA detection; inhibition, % at 12.5 µM; hit rate 0.098% among 360,000; in the data active = inhibition above about 16%, passing the limit was not always enough; inconclusive = no clear call, values can overlap the other calls
RAD52 anneal inh – RAD52 (human) annealing inhibition. P43351. recombinant RAD52 DNA annealing, FRET fluorescence. inhibition, % at 18.7 µM. hit rate 0.46% among 360,000. AID 651710;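 active = every replicate showing at least 50% inhibition; inconclusive = mean inhibition at least 50% but not in every replicate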
AID977621 – growth inhibition of wild-type GFP E. coli, dose response, H69 mutant RFP, cherry-pick | shares compounds with rRNA inh HTS | E. coli wild-type GFP strain growth, fluorescence, 24 h | activity change, negative = inhibition at 50 µM | 1,900 tested, under 10 active | AID 977621;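 active = Wild-type ribosome reporter drop at least double the humanized mutant ribosome reporter drop, growth loss under a set limit; inconclusive = no clear call, values can overlap the other calls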;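 also: wild-type GFP and H69 mutant RFP strains grown together 50/50 in each well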
AID977628 – E. coli growth inhibition, wild-type GFP versus h24 humanized RFP strain, dose response, h24 mutant RFP vs wild-type GFP, cherry-pick. E. coli WT GFP strain growth, fluorescence, 24 h. 1,900 tested, under 10 active. activity change, negative = inhibition at 50 µM. shares compounds with rRNA inh HTS;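 active = compound lowering the normal-ribosome reporter at least twice as much as the humanized-ribosome reporter, growth loss under a set limit; inconclusive = no clear call, values can overlap the other calls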;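 also: wild-type GFP and h24 humanized RFP strains co-cultured 1 to 1 per well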
Hits are given with their value; 0 = inactive; ? = inconclusive; - = not tested or not shown. Hits are enriched below; roughly 2% of the tested compounds scored in any of these assays.

SMILES	rRNA inh HTS	XiGFP reactiv	RAD54 branch	E-sel inducer	PglD DTNB	RAD52 anneal inh	AID977621	AID977628
O=C(Nc1ccc(Nc2ccccc2)cc1)c1ccc(F)cc1	-21	0	0	0	0	0	0	0
O=C(NCC1CC1)[C@H]1[C@H](CO)[C@H]2Cn3c(cccc3=O)[C@H]2N1Cc1cncnc1	0	0	0	0	0	0	-	-
COc1ccc(C2=NO[C@@H]3C(=O)N(c4ccc(C)cc4C)C(=O)[C@H]23)cc1OC	-	-	0	-	0	-	-	-
Cc1cc(C)n(CC(O)COc2ccc3ccccc3c2)n1 (stereo unspecified)	-29	0	-	0	-	0	0	-
O=c1c2cc3c(nc2[nH]c(=S)n1-c1ccccc1)CCCC3	0	0	0	0	0	0	-	-
Cn1cc(CN2CCCC(C(=O)c3cccs3)C2)c(-c2cccc(Cl)c2)n1 (stereo unspecified)	-25	0	0	-	0	0	0	0
Cc1ccc2nc(SCC(=O)c3ccc4c(c3)NC(=O)CO4)[nH]c2c1	-21	0	-	0	-	0	0	?
O=C(Nc1cc(S(=O)(=O)N2CCOCC2)ccc1N1CCOCC1)c1ccc([N+](=O)[O-])s1	-18	0	0	-	-	0	?	0
Cc1ccc(Cl)cc1N1CCN(C(=O)c2ccc3nc[nH]c3c2)CC1	-45	0	-	0	-	0	0	-
COc1ccc(-c2nnc3sc(CN4C(=O)c5ccccc5C4=O)nn23)cc1	-	-	0	-	0	-	-	-
O=C(Nc1ccccc1F)N1C[C@@H]2[C@H](c3ccccc31)[C@@H](CO)N2C(=O)Cc1ccccc1	-44	0	0	0	0	0	-	?
CCCN1C[C@H](C)[C@H](OC)CN(C)C(=O)c2cc(NC(=O)Nc3cccc(OC)c3)ccc2OC[C@H]1C	0	0	-	0	-	-	-	-
CCCC(=O)Nc1ccc2c(c1)C(=O)N(C)C[C@H](OC)[C@H](C)CN(CC1CCOCC1)[C@H](C)CO2	0	0	-	0	-	-	-	-
COCC(=O)N1CCC2(CC1)CN(Cc1cccc(F)c1)[C@@H](CO)c1c2c2ccc(OC)cc2n1C	0	0	-	0	-	0	-	-
CO[C@H]1CN(C)C(=O)c2ccc(NC(=O)C3CCCCC3)cc2OC[C@@H](C)N(Cc2cccnc2)C[C@@H]1C	0	0	0	0	0	0	-	-
C[C@H]1CN([C@@H](C)CO)C(=O)c2cccc(NC(=O)c3ccncc3)c2O[C@H]1CN(C)C(=O)Nc1ccc(C(F)(F)F)cc1	0	0	0	0	0	0	-	-
CO[C@@H]1CN(C)C(=O)c2ccc(NS(C)(=O)=O)cc2OC[C@@H](C)N(CC2CCOCC2)C[C@H]1C	0	0	0	0	0	0	-	-
Cc1nnc(NC(=O)c2ccc(-c3cccc(C(F)(F)F)c3)o2)s1	-	-	0	-	0	-	-	-
Cc1cc(N/N=C/c2cccc(F)c2)nc(NCc2ccccc2)n1	0	0	-	0	-	0	-	-
Cc1nc2ccccn2c1C(=O)Nc1ccc(Cl)cc1	-18	0	-	0	-	0	0	0
O=C(Nc1ccc(Cl)c(Cl)c1)c1ccc(Cl)c(Cl)c1	-17	0	0	0	0	0	0	0
C[C@H](CO)N1C[C@H](C)[C@@H](CN(C)C(=O)NC2CCCCC2)Oc2c(NS(=O)(=O)c3ccc(Cl)cc3)cccc2C1=O	0	0	0	0	0	0	-	-
O=C(Nc1cccc(Cl)c1)N1C[C@H]2[C@@H](c3ccccc31)[C@@H](CO)N2C(=O)c1ccncc1	-23	0	0	0	0	0	-	?
Cc1csc2c(N3CCC(C(=O)O)CC3)ncnc12	-32	0	-	0	-	0	-	?
O=C(CCNC(=O)c1ccccc1)Nc1ccc(Cl)c(S(=O)(=O)N2CCCCC2)c1	-41	0	0	0	0	0	0	-
SMILES	rRNA inh HTS	XiGFP reactiv	RAD54 branch	E-sel inducer	PglD DTNB	RAD52 anneal inh	AID977621	AID977628
Cn1cc(CN(CCO)Cc2cccs2)c(-c2cccc(Cl)c2)n1	-31	0	0	-	0	0	0	0
CCCNC(=O)C[C@H]1CC[C@@H]2[C@H](COc3ccc(NC(=O)c4cccc(OC)c4)cc3C(=O)N2C)O1	0	0	0	0	0	0	-	-
O=C1CCCN1CCCn1cnc2c([nH]c3ccc(F)cc32)c1=O	-	-	0	-	0	-	-	-
O=C(Nc1ccncc1)Nc1cccc(C(F)(F)F)c1	0	0	0	0	0	0	-	-
Cc1nc2c(C#N)c[nH]n2c(=O)c1CCO	0	0	0	-	0	0	-	-
CC1CCN(C(=O)COC(=O)c2ccccc2NC(=O)c2ccco2)CC1	-32	0	-	-	-	0	0	0
CC(C)NC(=O)Nc1ccc2c(c1)C(=O)N([C@@H](C)CO)C[C@H](C)[C@@H](CN(C)C(=O)Nc1ccccc1)O2	0	0	0	0	0	0	-	-
O=C(O)c1cccc(N2C(=O)c3ccc4c5c(ccc(c35)C2=O)C(=O)N(c2cccc(C(=O)O)c2)C4=O)c1	0	0	0	-	0	0	-	-
COc1ccccc1-c1ccc2n(c1=O)C[C@@H]1[C@@H](CO)[C@H](C(=O)NC3CCC3)N(C(C)=O)[C@H]21	0	0	0	0	0	0	-	-
C[C@H]1CN([C@@H](C)CO)C(=O)c2cc(C#CC(C)(C)O)cnc2O[C@@H]1CN(C)C(=O)CC1CC1	0	0	0	0	0	0	-	-
O=C(/C=C/c1cn(CC(O)CN2CCCCC2)c2ccccc12)c1cccs1 (stereo unspecified)	-	0	-	-	-	-	-	-
CC(C)N1CC2(CC(c3ccccc3C(F)(F)F)=NO2)CN1C(=O)c1ccco1 (stereo unspecified)	-20	0	-	0	-	0	-	?
CCC(=O)N1C[C@@H](C)[C@@H](OC)CN(C)C(=O)c2ccc(NC(=O)c3ccno3)cc2OC[C@@H]1C	0	0	0	0	0	0	-	-
C[C@H]1CCCCO[C@H](CN(C)C)[C@@H](C)CN([C@@H](C)CO)C(=O)c2cc(NC(=O)Nc3cccc4ccccc34)ccc2O1	0	0	0	0	0	0	0	?
